From ChEMBL document CHEMBL3632461 (J Med Chem, 2015)
Activity calls are given as the source filed them. The calls are words filed in the database; no cut-off is given here.

Experiments:
[1] = Retention time of the compound in sodium phosphate buffer at 10 uM after 60 mins by LC-MS/MS analysis in presence of H2O2; type: physicochemical; settings: 1 h
[2] = Lipophilicity, log D of the compound at pH 7.4 by shake-flask method; type: physicochemical; settings: buffer
[3] = biological target: T1, Thyroid peroxidase (Homo sapiens) (UniProt P07202); experiment: Inhibition of TPO (unknown origin) using Amplex Red as substrate assessed as formation of resorufin by measuring ratio of Kinact to Ki measured every 20 secs by spectrophotometric analysis
T1 sequence (whole entry): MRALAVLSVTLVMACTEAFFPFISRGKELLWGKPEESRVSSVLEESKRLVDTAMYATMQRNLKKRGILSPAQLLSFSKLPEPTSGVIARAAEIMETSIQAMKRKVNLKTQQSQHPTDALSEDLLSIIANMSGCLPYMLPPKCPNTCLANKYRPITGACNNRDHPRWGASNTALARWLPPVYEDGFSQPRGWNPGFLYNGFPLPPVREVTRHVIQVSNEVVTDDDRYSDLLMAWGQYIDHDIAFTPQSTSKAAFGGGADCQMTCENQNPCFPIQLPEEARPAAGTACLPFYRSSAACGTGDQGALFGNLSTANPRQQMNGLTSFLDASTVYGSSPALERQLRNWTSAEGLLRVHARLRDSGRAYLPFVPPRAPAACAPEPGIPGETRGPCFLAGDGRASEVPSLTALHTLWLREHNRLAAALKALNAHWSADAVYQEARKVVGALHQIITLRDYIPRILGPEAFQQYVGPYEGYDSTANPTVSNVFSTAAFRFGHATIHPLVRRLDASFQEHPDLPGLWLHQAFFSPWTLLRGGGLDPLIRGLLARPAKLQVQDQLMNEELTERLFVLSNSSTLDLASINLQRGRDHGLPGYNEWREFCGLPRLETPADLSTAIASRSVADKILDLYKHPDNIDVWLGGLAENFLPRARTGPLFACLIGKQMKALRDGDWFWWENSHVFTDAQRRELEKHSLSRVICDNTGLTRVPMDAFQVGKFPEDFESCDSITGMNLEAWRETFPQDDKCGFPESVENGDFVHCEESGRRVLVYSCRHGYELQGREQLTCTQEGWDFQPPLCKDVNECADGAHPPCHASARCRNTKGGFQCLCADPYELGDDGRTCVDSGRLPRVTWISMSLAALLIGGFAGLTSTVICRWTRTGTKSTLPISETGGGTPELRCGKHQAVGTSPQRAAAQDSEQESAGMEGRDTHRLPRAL
How it was run: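 Amplex Red oxidation to resorufin in 50 mM sodium phosphate pH 7.4, 150 mM NaCl, 1 mM DTPA, 2 μM H2O2, 30 μM Amplex Red, 2% DMSO. Reaction started by adding TPO. Background rate measured with bovine catalase added and subtracted. Fluorescence (ex 530/em 580) read every 20 s at room temperature. kinact/KI taken from initial rates over the first 300 s. Geometric mean of at least two experiments.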

Myeloperoxidase [4] = biological target: T2, Myeloperoxidase (Homo sapiens, UniProt P05164); experiment: Irreversible inhibition of MPO in LPS-stimulated human whole blood after 4 hrs by Amplex Red/H2O2-based fluorescence plate reader analysis
T2 sequence (P05164 whole entry): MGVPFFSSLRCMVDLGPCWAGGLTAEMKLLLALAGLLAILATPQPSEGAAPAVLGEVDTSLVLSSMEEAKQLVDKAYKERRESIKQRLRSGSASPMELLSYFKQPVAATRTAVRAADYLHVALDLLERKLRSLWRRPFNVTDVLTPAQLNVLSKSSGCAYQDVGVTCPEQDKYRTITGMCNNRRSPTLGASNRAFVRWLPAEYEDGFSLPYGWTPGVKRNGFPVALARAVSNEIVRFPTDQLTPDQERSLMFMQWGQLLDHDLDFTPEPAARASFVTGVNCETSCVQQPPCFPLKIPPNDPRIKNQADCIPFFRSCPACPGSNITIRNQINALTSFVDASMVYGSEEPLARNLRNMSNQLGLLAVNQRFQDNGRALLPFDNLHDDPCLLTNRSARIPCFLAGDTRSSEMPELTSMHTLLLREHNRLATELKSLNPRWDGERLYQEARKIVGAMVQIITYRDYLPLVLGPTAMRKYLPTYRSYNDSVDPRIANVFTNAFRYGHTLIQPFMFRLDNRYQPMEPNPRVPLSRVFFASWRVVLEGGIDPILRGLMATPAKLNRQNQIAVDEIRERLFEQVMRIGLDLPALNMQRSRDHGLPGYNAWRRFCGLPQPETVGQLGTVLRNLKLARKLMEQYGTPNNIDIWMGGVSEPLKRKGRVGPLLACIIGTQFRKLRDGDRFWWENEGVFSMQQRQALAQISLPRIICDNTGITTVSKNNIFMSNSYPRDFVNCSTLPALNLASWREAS
How it was run: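 Heparinized whole blood from healthy human volunteers, stimulated with bacterial LPS and incubated with compound for 4 h. MPO captured on anti-MPO antibody plates and washed; residual activity measured with Amplex Red and H₂O₂. IC₅₀ reported as geometric mean [90% CI].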

[5] = biological target: T3, Myeloperoxidase (Homo sapiens) (UniProt P05164); experiment: Inhibition of peroxidase activity of MPO isolated from human polynuclear leukocytes using Amplex Red as substrate assessed as formation of resorufin by measuring ratio of Kinact to Ki measured every 20 secs by spectrophotometric analysis
T3 sequence (whole entry): T2 sequence (P05164 whole entry)
How it was run: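 Enzyme purified from human polynuclear leukocytes. Buffer: 50 mM sodium phosphate pH 7.4, 150 mM NaCl, 1 mM DTPA, 2 μM H2O2, 30 μM Amplex Red, inhibitor or DMSO. Resorufin fluorescence (ex 530/em 580) read every 20 s at room temperature. Progress curves fitted for kobs at each concentration. kinact/KI derived from the kobs versus [I] fit or slope. Geometric mean of at least two experiments.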

[6] = biological target: T3, Myeloperoxidase (Homo sapiens); settings: 24 uM
Myeloperoxidase [7] = biological target: T2, Myeloperoxidase; experiment: Inhibition of peroxidase activity of MPO isolated from human polynuclear leukocytes using Amplex Red as substrate assessed as formation of resorufin after 300 secs by spectrophotometric analysis
[8] = biological target: T3, Myeloperoxidase (Homo sapiens); settings: 24 uM; remark: listed apart in the source
[9] = biological target: T3, Myeloperoxidase (Homo sapiens); settings: 0.47 to 30 uM
[10] = Drug level in sodium phosphate buffer treated with 10 uM PTU after 60 mins by LC-MS/MS analysis in presence of human MPO/H2O2/Cl-; type: physicochemical; settings: 1 h
[11] = Retention time of the compound by LC-MS/MS analysis in presence of human MPO/H2O2/Cl-/excess GSH; type: physicochemical
Myeloperoxidase [12] = biological target: T2, Myeloperoxidase; experiment: (§1) Inhibition of peroxidase activity of MPO isolated from human polynuclear leukocytes using Amplex Red as substrate assessed as formation of resorufin measured every 20 secs by spectrophotometric analysis
[13] = biological target: T3, Myeloperoxidase (Homo sapiens); experiment: as §1
Liver microsome = experiment: Intrinsic apparent clearance in human liver microsomes; type: ADME
How it was run: (§2)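 Stability incubations in NADPH-supplemented human liver microsomes or cryopreserved human hepatocytes. Total apparent intrinsic clearance scaled from the in vitro half-life; microsomes reported per mg protein, hepatocytes per 10⁶ cells.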

[14] = Apparent permeability across RRCK cells; type: ADME, cell-based, Canis lupus familiaris, MDCKII-LE; settings: dog, MDCK
How it was run: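 Passive permeability measured in Ralph−Russ canine kidney (RRCK) cells, a low-transporter line isolated from Madin−Darby canine kidney cells; reported as P_app (10⁻⁶ cm/s).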

[15] = Plasma clearance in Beagle dog at 1 mg/kg, iv and 3 or 5 mg/kg, po; type: ADME, organism-based, Canis lupus familiaris
How it was run: (§3)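 Male CD-1 mice (25−35 g), cannulated Wistar-Han rats (250 g), beagle dogs (12 kg) and cynomolgus monkeys (7 kg), fasted overnight and fed 1.0 or 2.0 h after dosing. iv 1 mg/kg in saline or 12% sulfobutyl ether β-cyclodextrin; po 3 or 5 mg/kg in 0.5% methylcellulose. Parameters calculated from plasma concentration−time data; mean ± SD for n = 3, individual values for n = 2.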

[16] = Volume of distribution at steady state in Wistar rat at 1 mg/kg, iv and 3 or 5 mg/kg, po; type: ADME, organism-based; settings: in vivo, read-out: Vdss
How it was run: (§4)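 Male mice, rats, dogs and cynomolgus monkeys, fasted overnight, fed after dosing. Intravenous dose 1 mg/kg in saline or 12% sulfobutyl ether β-cyclodextrin; oral arm 3 or 5 mg/kg in 0.5% methylcellulose. Steady-state volume derived from plasma concentration−time data; mean ± SD for n = 3, individual values for n = 2.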

[17] = Elimination half life in Wistar rat at 1 mg/kg, iv and 3 or 5 mg/kg, po; type: ADME, organism-based; settings: in vivo, read-out: beta t1/2 (converted); how it was run: as §3
[18] = Plasma clearance in Wistar rat at 1 mg/kg, iv and 3 or 5 mg/kg, po; type: ADME, organism-based; how it was run: as §3
[19] = Oral bioavailability in Wistar rat at 3 or 5 mg/kg; type: ADME, organism-based; settings: in vivo
How it was run: (§5)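 Male CD-1 mice, Wistar-Han rats, beagle dogs and cynomolgus monkeys, fasted overnight and fed after dosing. Given po at 3 or 5 mg/kg in 0.5% methylcellulose, with an iv reference dose of 1 mg/kg. Bioavailability derived from plasma concentration−time data; mean ± SD (n = 3) or individual values (n = 2).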

[20] = Fraction unbound in human plasma by equilibrium dialysis method; type: ADME, cell-free
How it was run: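 Fraction unbound in human plasma measured by equilibrium dialysis; mean of three individual determinations.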

[21] = Elimination half life in Beagle dog at 1 mg/kg, iv and 3 or 5 mg/kg, po; type: ADME, organism-based, Canis lupus familiaris; settings: in vivo, read-out: beta t1/2 (converted); how it was run: as §3
Hepatocyte = experiment: Intrinsic apparent clearance in human hepatocytes assessed per 10^6 cells; type: ADME, cell-based; how it was run: as §2
[22] = Volume of distribution at steady state in Beagle dog at 1 mg/kg, iv and 3 or 5 mg/kg, po; type: ADME, organism-based, Canis lupus familiaris; settings: in vivo, read-out: Vdss; how it was run: as §4
[23] = Tmax in Wistar rat at 3 or 5 mg/kg, po; type: ADME, organism-based; settings: in vivo
How it was run: (§6)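 Male animals (CD-1 mice 25−35 g, cannulated Wistar-Han rats 250 g, beagle dogs 12 kg, cynomolgus monkeys 7 kg), fasted overnight and fed 1.0 or 2.0 h after dosing, water ad libitum. Oral dose 3 or 5 mg/kg in 0.5% methylcellulose. Parameters calculated from plasma concentration−time data; mean ± SD for n = 3, individual values for n = 2.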

[24] = Oral bioavailability in Beagle dog at 3 or 5 mg/kg; type: ADME, organism-based, Canis lupus familiaris; settings: in vivo; how it was run: as §5
[25] = Tmax in Beagle dog at 3 or 5 mg/kg, po; type: ADME, organism-based, Canis lupus familiaris; settings: in vivo; how it was run: as §6

`COc1ccc(-c2cc(=O)nc3n2CCO3)c(OC)c1` showed a Retention_time [1] of 14.99 min.

Work on `COc1ccccc1-c1cc(=O)[nH]c(=S)[nH]1` yielded a logD [2] of 1.3, a log(ratio) [3] of 2.86 and an IC50 (Myeloperoxidase [4]) of 6.2 µM. The log(ratio) [5] was 3.36.

For `CCCc1cc(=O)[nH]c(=S)[nH]1` [PROPYLTHIOURACIL], the inhibition [6] was “inactive”, the IC50 (Myeloperoxidase [7]) was 2.81 µM and the IC50 (Myeloperoxidase [4]) was 5.7 µM. The inhibition [8] was “Active” and the inhibition [9] was “tde”.

In the case of `CCCc1cc(=O)nc(SSc2nc(=O)cc(CCC)[nH]2)[nH]1`, the Drug metabolism [10] is reported as “metabolite_detected”.

`COc1ccc(-c2cc(=O)nc(SC[C@H](NC(=O)CC[C@H](N)C(=O)O)C(=O)NCC(=O)O)n2CCOC(C)C)c(OC)c1` gave a Retention_time [11] of 15.7 min.

With `CCCc1cc(=O)nc(S(=O)O)[nH]1` the Drug metabolism [10] was “metabolite_detected”.

For `CCCc1cc(=O)nc(S(=O)(=O)O)[nH]1`, the Drug metabolism [10] was “metabolite_detected”.

For `COc1ccc(-c2cc(=O)[nH]c(=S)n2CCOC(C)C)c(OC)c1`, the Ki (Myeloperoxidase [12]) was 0.501 µM, the pKinact [13] was 2.43 and the logD [2] was 2.6. The CLH(app) (Liver microsome) was 11 µL/min/mg, the log(ratio) [3] was under 0.5 and the IC50 (Myeloperoxidase [4]) was 11 µM. It also gave a Papp [14] of 260 nm/s, a log(ratio) [5] of 3.87 and a Retention_time [11] of 25.4 min.

Work on `COc1ccc(-c2cc(=O)[nH]c(=S)n2CC(=O)NCCN)c(OC)c1` yielded a clearance [15] of 0.246 L/h/kg, a logD [2] of -1.4 and a CLH(app) (Liver microsome) of under 8 µL/min/mg. For the same compound, the log(ratio) [3] was under 0.5, the Vd [16] was 0.59 L/kg and the half-life [17] was 48.6 min. The clearance [18] was 2.32 L/h/kg, the Papp [14] was 15 nm/s and the bioavailability [19] was 3%. The log(ratio) [5] was 4.03, the fraction unbound [20] was 0.9 and the half-life [21] was 155 min. The “CLH(app)” value (Hepatocyte) was under 6 µL/min, the Vd [22] was 0.86 L/kg and the Tmax [23] was 45 min. The bioavailability [24] was 8% and the Tmax [25] was 60 min.
